This note sets out measurements from PubChem BioAssay AID602309 (Southern Research Specialized Biocontainment Screening …, 2012).

This test concerns the target M17 leucyl aminopeptidase (Plasmodium falciparum 3D7). Briefly: PfM17LAP leucine aminopeptidase inhibitors, dose response, biochemical, QFRET, set 3 (AID 602309). The note with it: purified rPfM17LAP, H-Leu-NHMec fluorogenic cleavage; for inhibition: at 100 µM (top of the series). The method in brief:
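assay system = recombinant P. falciparum M17 leucyl aminopeptidase | amount = enzyme 5 µg/mL final | medium = Tris buffer pH 7.5, 2 mM CoCl2, 2% DMSO | timing = 90 min reaction, room temperature | signal = fluorescence at 370/460 nm | read-out = IC50 from four-parameter logistic fit of % inhibition, bounds 0–100% | replication = triplicates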

Activity calls are given as the source filed them.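 The calls were made as follows: active = inhibition of 30% or more at any tested concentration; inactive = the rest.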

For `CCCCOc1ccc(C(C)(C)C(=O)NO)cc1`, the inhibition entry was “inactive”.

As usually defined, the IC50 is the concentration that gives 50% inhibition. For the molecule `CCC(C)Oc1ccc(CC(=O)NO)cc1` (stereo not drawn), the IC50 is 2.27 µM.

In the case of `CCCCOc1cccc(CC(=O)OC)c1`, the inhibition result is “inactive”. Still for that read-out and setting: in the case of `CCCCOc1ccc(C(C)(C)C(=O)O)cc1` it was “inactive”; in that of `CN(C)CCOc1ccc(CC(=O)O)cc1`, “inactive”; in that of `CCCCOc1ccc(C(C)C(=O)OC)cc1` (stereo not drawn), “inactive”.

Turning to `O=C(NO)c1ccc2ccccc2c1`, the IC50 was 46.3 µM. Same read-out and setting: the result for `CCCOc1ccc(CC(=O)NO)cc1` reads 1.39 µM; that for `CCCCOc1cccc(CC(=O)NO)c1`, 2.26 µM.

As for `CCCCOc1ccc(CN(O)C(C)=O)cc1`, the inhibition entry is “inactive”. As to `CCCCOc1ccc(C(C)C(=O)NO)cc1` (stereo not drawn), the IC50 is 2.16 µM. For `CCCOc1ccc(CC(=O)O)cc1`, the inhibition entry was “inactive”.

For the molecule `CCCCOc1ccc(CN(O)C(=O)c2ccccc2)cc1`, the inhibition result was “inactive”.
